From ChEMBL document CHEMBL6134769, “Discovery of N-substituted-2-oxoindolin benzoylhydrazines as c-MET/SMO modulators in EGFRi-resistant non-small cell lung cancer” (RSC Med Chem, 2025)

Legend:
[1] = organism: Homo sapiens; assay: Inhibition of human full-length N-terminal His-tagged ABL (2 to 1130 (end)residues) expressed in baculovirus expression system at 20 uM measured after 1 hr in presence of peptide substrate and ATP by off-chip mobility shift assay relative to control
How it was run: (§1)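 Off-chip mobility shift assay. Product and substrate peptides were separated; activity was taken as P/(P+S). Complete reaction was set as 0% inhibition and enzyme-free background as 100%. Run in triplicate, mean ± SD.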

[2] = target: Ephrin type-A receptor 2 (Homo sapiens) (UniProt P29317); assay: Inhibition of EPHA2 (unknown origin) at 20 uM measured after 1 hr in presence of peptide substrate and ATP by off-chip mobility shift assay relative to control; how it was run: as §1
Sequence of Ephrin type-A receptor 2 (Homo sapiens) (P29317 whole entry, the tested form may be a part): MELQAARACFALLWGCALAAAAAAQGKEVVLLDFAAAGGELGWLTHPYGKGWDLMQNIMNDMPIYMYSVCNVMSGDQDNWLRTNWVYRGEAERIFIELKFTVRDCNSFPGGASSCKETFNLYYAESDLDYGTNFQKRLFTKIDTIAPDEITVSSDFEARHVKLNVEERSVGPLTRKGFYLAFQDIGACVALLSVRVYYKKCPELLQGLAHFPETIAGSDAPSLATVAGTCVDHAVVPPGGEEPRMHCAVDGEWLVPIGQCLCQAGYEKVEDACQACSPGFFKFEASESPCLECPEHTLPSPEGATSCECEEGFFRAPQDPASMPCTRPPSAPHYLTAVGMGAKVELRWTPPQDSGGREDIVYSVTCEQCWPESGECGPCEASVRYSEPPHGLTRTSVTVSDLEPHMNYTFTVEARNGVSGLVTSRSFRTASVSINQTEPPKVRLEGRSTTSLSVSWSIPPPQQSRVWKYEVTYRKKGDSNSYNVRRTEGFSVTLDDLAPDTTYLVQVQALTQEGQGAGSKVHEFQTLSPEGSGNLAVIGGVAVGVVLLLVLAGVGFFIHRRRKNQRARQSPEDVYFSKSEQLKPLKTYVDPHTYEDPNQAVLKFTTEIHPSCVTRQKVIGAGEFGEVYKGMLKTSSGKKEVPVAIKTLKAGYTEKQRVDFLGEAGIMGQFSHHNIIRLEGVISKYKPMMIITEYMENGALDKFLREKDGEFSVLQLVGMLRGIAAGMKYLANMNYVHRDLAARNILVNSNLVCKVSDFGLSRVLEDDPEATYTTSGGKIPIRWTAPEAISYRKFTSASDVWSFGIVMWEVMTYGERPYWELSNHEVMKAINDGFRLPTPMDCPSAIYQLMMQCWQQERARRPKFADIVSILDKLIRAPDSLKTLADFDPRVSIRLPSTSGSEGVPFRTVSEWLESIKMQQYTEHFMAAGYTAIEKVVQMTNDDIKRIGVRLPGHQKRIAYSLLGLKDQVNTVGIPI

[3] = target: Receptor-type tyrosine-protein kinase FLT3 (Homo sapiens) (UniProt P36888); assay: Inhibition of human N-terminal GST-fused FLT3 cytoplasmic domain (564 to 993 (end)residues) expressed in baculovirus expression system at 20 uM measured after 1 hr in presence of peptide substrate and ATP by off-chip mobility shift assay relative to control; how it was run: as §1
Sequence of Receptor-type tyrosine-protein kinase FLT3 (Homo sapiens) (P36888 whole entry, the tested form may be a part): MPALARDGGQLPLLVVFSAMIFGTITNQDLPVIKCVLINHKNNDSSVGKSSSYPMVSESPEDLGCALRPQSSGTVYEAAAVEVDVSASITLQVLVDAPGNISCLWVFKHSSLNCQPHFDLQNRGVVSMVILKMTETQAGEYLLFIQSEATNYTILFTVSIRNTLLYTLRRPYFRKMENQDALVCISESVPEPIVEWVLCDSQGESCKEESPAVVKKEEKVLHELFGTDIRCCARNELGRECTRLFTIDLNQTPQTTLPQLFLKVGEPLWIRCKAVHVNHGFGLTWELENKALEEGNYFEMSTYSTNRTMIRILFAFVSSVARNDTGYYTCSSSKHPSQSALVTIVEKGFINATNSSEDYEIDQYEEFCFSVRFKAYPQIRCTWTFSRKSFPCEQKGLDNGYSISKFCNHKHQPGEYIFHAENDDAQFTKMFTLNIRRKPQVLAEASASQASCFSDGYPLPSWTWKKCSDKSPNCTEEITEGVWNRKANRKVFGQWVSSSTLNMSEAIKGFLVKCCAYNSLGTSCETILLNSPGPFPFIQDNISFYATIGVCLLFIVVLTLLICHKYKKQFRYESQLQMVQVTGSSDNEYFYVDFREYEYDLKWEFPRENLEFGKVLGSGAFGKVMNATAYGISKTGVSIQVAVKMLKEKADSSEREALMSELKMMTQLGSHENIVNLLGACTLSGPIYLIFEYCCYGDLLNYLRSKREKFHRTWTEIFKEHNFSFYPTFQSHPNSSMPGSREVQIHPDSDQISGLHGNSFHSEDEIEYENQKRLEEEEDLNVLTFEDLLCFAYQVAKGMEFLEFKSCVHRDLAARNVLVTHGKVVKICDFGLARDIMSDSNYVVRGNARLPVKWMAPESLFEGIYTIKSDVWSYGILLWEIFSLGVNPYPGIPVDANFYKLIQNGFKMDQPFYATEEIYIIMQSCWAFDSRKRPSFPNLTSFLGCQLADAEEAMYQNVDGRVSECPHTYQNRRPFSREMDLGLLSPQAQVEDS

[4] = target: Insulin-like growth factor 1 receptor (Homo sapiens) (UniProt P08069); assay: Inhibition of human N-terminal GST-fused IGF1R cytoplasmic domain (959 to 1367 (end)residues) expressed in baculovirus expression system at 20 uM measured after 1 hr in presence of peptide substrate and ATP by off-chip mobility shift assay relative to control; how it was run: as §1
Sequence of Insulin-like growth factor 1 receptor (Homo sapiens) (P08069 31-736 limits assumed): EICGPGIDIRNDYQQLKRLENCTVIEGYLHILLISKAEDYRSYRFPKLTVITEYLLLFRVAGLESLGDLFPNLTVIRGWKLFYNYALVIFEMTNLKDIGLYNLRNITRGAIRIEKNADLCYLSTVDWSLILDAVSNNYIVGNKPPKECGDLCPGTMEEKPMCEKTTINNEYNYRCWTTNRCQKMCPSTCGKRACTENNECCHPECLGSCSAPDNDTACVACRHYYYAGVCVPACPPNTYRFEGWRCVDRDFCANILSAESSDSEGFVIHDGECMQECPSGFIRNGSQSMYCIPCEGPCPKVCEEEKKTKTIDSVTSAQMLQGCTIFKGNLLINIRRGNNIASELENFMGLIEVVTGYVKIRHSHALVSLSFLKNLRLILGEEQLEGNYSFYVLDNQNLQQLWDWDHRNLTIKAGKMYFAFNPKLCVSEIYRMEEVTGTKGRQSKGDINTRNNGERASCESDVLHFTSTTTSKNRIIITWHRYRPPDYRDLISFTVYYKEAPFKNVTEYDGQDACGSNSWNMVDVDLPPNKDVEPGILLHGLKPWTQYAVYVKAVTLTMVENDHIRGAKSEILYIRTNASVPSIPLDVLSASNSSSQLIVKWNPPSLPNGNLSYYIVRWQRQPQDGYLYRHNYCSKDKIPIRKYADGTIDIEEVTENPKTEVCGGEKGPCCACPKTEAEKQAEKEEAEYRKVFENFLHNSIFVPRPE
Sequence of Insulin-like growth factor 1 receptor (Homo sapiens) (P08069 741-1367 limits assumed): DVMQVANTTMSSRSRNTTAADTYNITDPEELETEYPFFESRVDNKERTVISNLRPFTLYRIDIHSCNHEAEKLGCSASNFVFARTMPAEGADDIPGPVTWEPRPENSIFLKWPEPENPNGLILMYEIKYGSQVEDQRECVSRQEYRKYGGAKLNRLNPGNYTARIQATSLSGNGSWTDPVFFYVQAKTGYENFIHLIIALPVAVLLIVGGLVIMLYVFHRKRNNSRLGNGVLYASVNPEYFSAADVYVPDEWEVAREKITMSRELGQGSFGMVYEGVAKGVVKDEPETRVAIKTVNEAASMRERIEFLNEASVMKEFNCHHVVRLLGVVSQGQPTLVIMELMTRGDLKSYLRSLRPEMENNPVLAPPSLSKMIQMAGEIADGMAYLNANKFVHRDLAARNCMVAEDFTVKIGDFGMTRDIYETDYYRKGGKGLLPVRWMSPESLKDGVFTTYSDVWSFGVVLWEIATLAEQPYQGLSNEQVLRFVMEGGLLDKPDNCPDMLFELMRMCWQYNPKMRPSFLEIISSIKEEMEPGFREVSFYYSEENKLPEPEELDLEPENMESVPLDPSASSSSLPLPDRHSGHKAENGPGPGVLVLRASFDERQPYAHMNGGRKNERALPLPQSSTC

[5] = target: T1, Tyrosine-protein kinase JAK3 (Homo sapiens) (UniProt P52333); assay: Inhibition of human N-terminal His-tagged JAK3 catalytic domain (795 to 1124 (end)residues) expressed in baculovirus expression system at 20 uM measured after 1 hr in presence of peptide substrate and ATP by off-chip mobility shift assay relative to control; how it was run: as §1
T1 sequence (whole entry): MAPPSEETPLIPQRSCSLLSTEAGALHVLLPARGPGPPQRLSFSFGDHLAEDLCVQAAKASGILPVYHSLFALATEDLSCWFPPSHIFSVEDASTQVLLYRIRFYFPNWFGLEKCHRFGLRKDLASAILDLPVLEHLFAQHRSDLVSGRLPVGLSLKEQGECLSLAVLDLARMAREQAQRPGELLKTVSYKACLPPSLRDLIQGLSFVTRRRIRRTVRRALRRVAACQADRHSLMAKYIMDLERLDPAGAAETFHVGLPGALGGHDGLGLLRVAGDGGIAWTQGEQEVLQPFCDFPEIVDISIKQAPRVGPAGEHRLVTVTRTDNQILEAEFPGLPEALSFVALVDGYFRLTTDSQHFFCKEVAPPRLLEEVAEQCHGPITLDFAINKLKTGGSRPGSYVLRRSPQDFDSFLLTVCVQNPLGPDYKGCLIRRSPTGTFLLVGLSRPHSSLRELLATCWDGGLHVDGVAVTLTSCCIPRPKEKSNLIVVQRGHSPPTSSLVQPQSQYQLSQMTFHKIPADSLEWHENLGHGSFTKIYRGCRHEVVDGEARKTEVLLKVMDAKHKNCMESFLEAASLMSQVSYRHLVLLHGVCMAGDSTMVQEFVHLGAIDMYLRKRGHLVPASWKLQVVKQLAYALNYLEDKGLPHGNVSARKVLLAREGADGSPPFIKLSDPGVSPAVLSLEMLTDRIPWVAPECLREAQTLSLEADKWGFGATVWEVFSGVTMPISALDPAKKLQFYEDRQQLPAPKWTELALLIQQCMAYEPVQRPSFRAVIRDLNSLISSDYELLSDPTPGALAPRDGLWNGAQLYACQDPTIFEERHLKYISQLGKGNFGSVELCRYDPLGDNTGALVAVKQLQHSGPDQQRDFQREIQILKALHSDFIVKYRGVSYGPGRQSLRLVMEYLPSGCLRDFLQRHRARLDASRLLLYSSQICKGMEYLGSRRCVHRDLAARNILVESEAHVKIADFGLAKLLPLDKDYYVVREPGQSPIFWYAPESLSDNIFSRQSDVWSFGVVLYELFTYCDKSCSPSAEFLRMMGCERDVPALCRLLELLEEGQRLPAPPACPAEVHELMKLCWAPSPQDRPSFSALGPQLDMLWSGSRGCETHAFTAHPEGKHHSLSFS

[6] = target: T2, Tyrosine-protein kinase receptor TYRO3 (Homo sapiens) (UniProt Q06418); assay: Inhibition of human N-terminal GST-fused TYRO3 cytoplasmic domain (453 to 890 (end)residues) expressed in baculovirus expression system at 20 uM measured after 1 hr in presence of peptide substrate and ATP by off-chip mobility shift assay relative to control; how it was run: as §1
T2 sequence (whole entry): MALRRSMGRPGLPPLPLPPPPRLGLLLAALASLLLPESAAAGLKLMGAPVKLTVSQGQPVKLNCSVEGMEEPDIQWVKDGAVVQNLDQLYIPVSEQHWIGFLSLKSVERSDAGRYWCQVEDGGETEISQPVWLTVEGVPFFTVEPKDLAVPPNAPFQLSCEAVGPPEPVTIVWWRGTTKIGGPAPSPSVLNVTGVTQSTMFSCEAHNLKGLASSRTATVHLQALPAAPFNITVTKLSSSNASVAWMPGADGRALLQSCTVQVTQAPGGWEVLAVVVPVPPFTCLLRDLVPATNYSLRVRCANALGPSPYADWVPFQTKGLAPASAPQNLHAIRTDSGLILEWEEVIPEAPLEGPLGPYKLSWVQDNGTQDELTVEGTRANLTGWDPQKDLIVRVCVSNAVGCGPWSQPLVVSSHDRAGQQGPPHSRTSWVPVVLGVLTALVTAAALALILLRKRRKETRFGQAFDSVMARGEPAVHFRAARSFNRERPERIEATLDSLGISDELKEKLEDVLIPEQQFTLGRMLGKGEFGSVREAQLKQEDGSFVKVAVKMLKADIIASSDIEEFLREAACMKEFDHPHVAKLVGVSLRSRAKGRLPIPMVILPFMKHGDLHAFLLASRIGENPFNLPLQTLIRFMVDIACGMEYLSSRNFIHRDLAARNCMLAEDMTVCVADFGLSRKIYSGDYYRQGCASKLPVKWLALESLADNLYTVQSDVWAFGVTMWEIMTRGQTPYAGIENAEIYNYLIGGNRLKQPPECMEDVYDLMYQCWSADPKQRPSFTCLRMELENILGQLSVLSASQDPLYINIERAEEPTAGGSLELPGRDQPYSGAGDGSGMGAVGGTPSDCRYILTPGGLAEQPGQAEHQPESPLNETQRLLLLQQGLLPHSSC

[7] = target: Protein smoothened (Homo sapiens, UniProt Q99835); assay: Displacement of [3H]-cyclopamine from SMO receptor (unknown origin) expressed in HEK293T cell membranes measured after 4 hrs by liquid scintillation spectrometry.; design: species or system Cell membrane
Sequence of Protein smoothened (Q99835 whole entry): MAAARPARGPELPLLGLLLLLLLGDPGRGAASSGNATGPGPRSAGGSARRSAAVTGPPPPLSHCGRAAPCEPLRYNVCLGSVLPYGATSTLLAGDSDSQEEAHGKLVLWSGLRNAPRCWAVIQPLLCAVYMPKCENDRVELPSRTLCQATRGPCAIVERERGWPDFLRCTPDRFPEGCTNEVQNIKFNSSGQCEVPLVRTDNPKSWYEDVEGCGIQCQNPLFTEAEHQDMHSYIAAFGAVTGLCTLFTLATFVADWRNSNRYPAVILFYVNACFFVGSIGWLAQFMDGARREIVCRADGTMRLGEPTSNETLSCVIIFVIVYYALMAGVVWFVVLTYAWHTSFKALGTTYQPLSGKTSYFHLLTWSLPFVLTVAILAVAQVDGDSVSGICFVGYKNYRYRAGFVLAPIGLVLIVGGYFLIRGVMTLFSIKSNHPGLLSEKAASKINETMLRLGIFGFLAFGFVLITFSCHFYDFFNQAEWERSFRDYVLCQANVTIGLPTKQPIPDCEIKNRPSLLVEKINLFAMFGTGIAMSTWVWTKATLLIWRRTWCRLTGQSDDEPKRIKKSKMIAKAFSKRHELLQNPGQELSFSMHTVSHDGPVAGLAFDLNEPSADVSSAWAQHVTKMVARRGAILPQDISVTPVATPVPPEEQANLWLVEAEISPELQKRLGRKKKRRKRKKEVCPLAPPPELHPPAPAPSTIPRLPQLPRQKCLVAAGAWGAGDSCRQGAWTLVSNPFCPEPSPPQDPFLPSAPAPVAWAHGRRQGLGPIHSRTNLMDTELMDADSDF
How it was run: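 Incubation of 15 μg HEK293T-WT SMO membranes (Kd 20 nM, Bmax 6.2 pmol/mg) with 25 nM [3H]-cyclopamine and varied compound, 4 h at RT, in 50 mM HEPES, 5 mM MgCl2, 0.02% BSA. Nonspecific binding was taken with 25 μM compound plus vismodegib. Bound ligand was separated on PEI-soaked GF/C filters, washed with ice-cold PBS/0.01% Triton X-100, and counted by scintillation; IC50 converted to Ki by Cheng–Prusoff.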

Row | inhibition [1] [%] | inhibition [2] [%] | inhibition [3] [%] | inhibition [4] [%] | inhibition [5] [%] | inhibition [6] [%] | Ki [7] [nM] | Structure (SMILES)
1 | 63.5 | 69.2 | 72.6 | 54 | 72.4 | 39.3 | 11 | Cc1ccc(NC(=O)CN2C(=O)/C(=N\NC(=O)c3cc(Br)ccc3O)c3ccc(Br)cc32)cc1
2 | 74.9 | 95 | 89.7 | 80.2 | 83.8 | 48.5 | 185 | Cc1ccc(NC(=O)CN2C(=O)/C(=N\NC(=O)c3cc(Br)ccc3O)c3ccccc32)cc1
3 | 67.9 | 71.5 | 55.8 | 66 | 78.9 | 46.4 | 9 | O=C(CN1C(=O)/C(=N\NC(=O)c2cc(Br)ccc2O)c2c(Br)cccc21)Nc1ccc([N+](=O)[O-])cc1
4 | – | 62.5 | 71.9 | 55.3 | 76.6 | 51.3 | 28 | Cc1ccc(NC(=O)CN2C(=O)/C(=N\NC(=O)c3cc(Br)ccc3O)c3ccc(Cl)cc32)cc1
